Assay results reported in PubChem BioAssay.
Active and inactive are the calls of the source.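 How the source made its calls, unless noted: active means viability loss from added drug above about 55%, and viability with drug at most 40%, in both replicates (limit read from the data, passing the limit was not always enough); inconclusive means both conditions met in only one replicate; inactive means neither replicate meets both conditions.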

Key:
[1] = Her2 expression decrease, cell viability multiplex – SKBR3 breast tumor cells, AlphaScreen, ATP viability, primary screen (AID 461;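 active means Her2 level under about 52% in both replicate screens, with viability over 70% of control, limit read from the data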;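 on Her2 level: lower value means less Her2 protein in the cells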;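 on viability: percent of carrier control wells set as 100% viability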); settings: SKBR3 Her2 protein level, 18-24 h, measured here: SKBR3 viability, ATP luminescence, at 10 µM
[2] = molecular target: Receptor tyrosine-protein kinase erbB-2 (Homo sapiens) (UniProt P04626); assay: as above; settings: 18-24 h, at 10 µM, stronger effect = lower value
[3] = reduced viability of SK-BR-3 breast cancer cells – cell-based, 24 h, human, pilot screen (AID 572;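 active means viability at or below 10% of carrier control in both of two separate runs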;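 further: compound exposure lasted between 18 and 24 h rather than exactly 24 h; 100% = carrier-treated control wells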); settings: SK-BR-3 viability, CellTiter-Glo luminescence, at 10 µM, stronger effect = lower value
[4] = HUVEC growth inhibition – cell-based, human, primary screen (AID 575;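 active means viability at or below 30% in both replicate assays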;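 further: 100% = median of untreated cell wells with 0.1% DMSO on each plate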); settings: HUVEC proliferation, CellTiter-Glo luminescence, 72 h; at 10 µM; stronger effect = lower value
Method in brief: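 Material: primary human umbilical vein endothelial cells / Schedule: 72 h exposure, 37 °C, 5% CO2, 30 min RT equilibration / Signal: ATP-based CellTiter-Glo luminescent read / Read-out basis: percent of median DMSO-control luminescence / Control set: 32 DMSO-only cell-control wells (high), 32 MePR drug-control wells (low) per plate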

[5] = H69AR cell proliferation blockers – human, duplicate replicates, primary screen (AID 580;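 active means viability at or under a set limit in both replicates, limit being median viability minus 3 SD, cut at about 48% in these data, passing the limit was not always enough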;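 further: 100% = mean luminescence of untreated wells and 0% = no signal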); settings: H69AR lung tumor cells viability, ATP luminescence, 72 h; at 10 µM; stronger effect = lower value
[6] = MRP1 drug-resistance reversers in H69AR cells – cell-based, doxorubicin co-treatment, pilot screen (AID 601); settings: CellTiter-Glo, 72 h, at 10 µM; for differential viability (reversal): stronger effect = higher value
[7] = yeast transport mutant growth inhibition pilot in 384-well plates, post-Golgi transport modulator project (AID 636; in the data active means inhibition above about 31%); settings: absorbance 615 nm, about 18 h, stronger effect = higher value
[8] = growth suppression of yeast trafficking mutant, preliminary HTS, modulators of trafficking downstream of Golgi apparatus project, 1536-format plate, OD 615 nm (AID 637; in the data active means inhibition above about 30%); settings: yeast transport mutant growth, absorbance 615 nm, 18 h; stronger effect = higher value
[9] = H69AR cells + 2 uM doxorubicin, measured here: viability with 2 uM doxorubicin, stronger effect = lower value
[10] = H69AR cells, compound alone cytotoxicity

Chain of Receptor tyrosine-protein kinase erbB-2 (Homo sapiens) (P04626 whole entry, looked up): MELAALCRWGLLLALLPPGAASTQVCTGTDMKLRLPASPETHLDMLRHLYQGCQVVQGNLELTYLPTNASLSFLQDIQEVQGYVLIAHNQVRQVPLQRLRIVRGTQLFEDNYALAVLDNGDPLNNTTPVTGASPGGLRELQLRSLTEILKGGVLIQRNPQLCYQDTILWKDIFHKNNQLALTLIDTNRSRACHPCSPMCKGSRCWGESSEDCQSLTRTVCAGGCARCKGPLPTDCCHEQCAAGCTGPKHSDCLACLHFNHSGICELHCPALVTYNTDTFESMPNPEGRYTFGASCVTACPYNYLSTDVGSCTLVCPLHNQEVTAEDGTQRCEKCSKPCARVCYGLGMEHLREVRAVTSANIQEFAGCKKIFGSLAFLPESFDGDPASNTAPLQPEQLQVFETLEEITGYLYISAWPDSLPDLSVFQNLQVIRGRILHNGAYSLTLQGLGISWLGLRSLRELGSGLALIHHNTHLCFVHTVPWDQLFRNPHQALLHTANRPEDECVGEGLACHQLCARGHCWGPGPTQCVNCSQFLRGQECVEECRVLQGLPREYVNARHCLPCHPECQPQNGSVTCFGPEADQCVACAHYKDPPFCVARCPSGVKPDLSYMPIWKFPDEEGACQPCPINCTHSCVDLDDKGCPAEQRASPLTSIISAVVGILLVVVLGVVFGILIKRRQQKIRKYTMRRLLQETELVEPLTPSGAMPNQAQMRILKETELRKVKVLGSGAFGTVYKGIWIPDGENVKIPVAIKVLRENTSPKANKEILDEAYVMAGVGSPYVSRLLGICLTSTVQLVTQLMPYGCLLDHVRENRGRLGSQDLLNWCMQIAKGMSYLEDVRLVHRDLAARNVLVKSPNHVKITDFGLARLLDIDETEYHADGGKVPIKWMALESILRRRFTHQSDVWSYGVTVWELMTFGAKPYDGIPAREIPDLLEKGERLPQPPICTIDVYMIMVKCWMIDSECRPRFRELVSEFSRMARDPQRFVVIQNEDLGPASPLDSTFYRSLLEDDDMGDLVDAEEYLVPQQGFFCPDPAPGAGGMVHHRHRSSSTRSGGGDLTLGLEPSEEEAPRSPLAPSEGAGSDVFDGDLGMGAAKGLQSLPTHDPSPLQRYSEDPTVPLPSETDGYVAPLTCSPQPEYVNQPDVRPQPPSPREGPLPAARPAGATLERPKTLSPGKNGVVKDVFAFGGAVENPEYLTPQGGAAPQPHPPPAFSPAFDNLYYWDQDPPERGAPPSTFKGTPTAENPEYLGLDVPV

Row | SMILES | viability [1] | Her2 level [2] | viability [3] | viability [4] | viability [5] | differential viability (reversal) ([6]; H69AR cells + 2 uM doxorubicin) | viability [6, 9] | viability [6, 10] | inhibition [7] | inhibition [8]
1 | COC(=O)c1ccc(CSc2nc3c(cnn3-c3ccc(C)c(C)c3)c(=O)[nH]2)o1 | 90% | 91.5% (inactive) | 90% (inactive) | 18.9% (active) | 88.4% (inactive) | 10.6% (inactive) | 77.8% | 88.4% | -3.6% (inactive) | -1.64% (inactive)
2 | CN(C)c1ccc(CNn2cnnc2)cc1 | 104% | 88.5% (inactive) | 104% (inactive) | 95.8% (inactive) | 100% (inactive) | -4.28% (inactive) | 105% | 100% | -4.08% (inactive) | 0.67% (inactive)
3 | COc1cccc(N2CCN(CC(=O)NCc3cccs3)CC2)c1 | 108% | 100% (inactive) | 108% (inactive) | 128% (inactive) | 99% (inactive) | 6.28% (inactive) | 92.8% | 99% | -3.38% (inactive) | -2.17% (inactive)
4 | O=C(Cn1cccc1C(=O)c1ccccc1)NCCN1CCOCC1 | 98% | 89.5% (inactive) | 98% (inactive) | 111% (inactive) | 90% (inactive) | 2.57% (inactive) | 87.4% | 90% | -0.79% (inactive) | 0.97% (inactive)
5 | COc1ccc(/C=N/n2c(=O)[nH]c3c([nH]c4ccc(C)cc43)c2=O)cc1CN1CCOCC1 | 112% | 100% (inactive) | 112% (inactive) | 95.6% (inactive) | 84.6% (inactive) | 0.925% (inactive) | 83.7% | 84.6% | -1.71% (inactive) | 12% (inactive)
6 | COc1ccccc1C1C(C(C)=O)=C(O)C(=O)N1CCc1ccccc1 (stereo not given) | 93.5% | 102% (inactive) | 93.5% (inactive) | 98.1% (inactive) | 104% (inactive) | 9.69% (inactive) | 94.5% | 104% | -5.07% (inactive) | 3.87% (inactive)
7 | COc1ccc(Br)cc1S(=O)(=O)N1CC(C)OC(C)C1 (stereo not given) | 90.5% | 100% (inactive) | 90.5% (inactive) | 95.6% (inactive) | 91.3% (inactive) | -4.83% (inactive) | 96.2% | 91.3% | 1.73% (inactive) | -6.35% (inactive)
8 | O=C(CCNS(=O)(=O)c1ccc(Cl)cc1)NCc1ccccn1 | 97.5% | 75.5% (inactive) | 97.5% (inactive) | 81.4% (inactive) | 89.7% (inactive) | -6.95% (inactive) | 96.7% | 89.7% | -5.26% (inactive) | -1.83% (inactive)
9 | CCC(C)(C(=O)NC1CCCCC1)N(Cc1ccco1)C(=O)c1ccc2c(c1)OCO2 (stereo not given) | 92.5% | 89% (inactive) | 92.5% (inactive) | 82.3% (inactive) | 83.4% (inactive) | 3.06% (inactive) | 80.3% | 83.4% | -1.82% (inactive) | -7.05% (inactive)
10 | Cc1cc(-c2ccccc2)nc2cc(C(=O)NCCCn3ccnc3)nn12 | 104% | 103% (inactive) | 104% (inactive) | 98.8% (inactive) | 88.2% (inactive) | 8.86% (inactive) | 79.3% | 88.2% | -6.13% (inactive) | -1.45% (inactive)
11 | CCCn1c(C)nc2c(c1=O)c1nc3ccccc3nc1n2CCc1ccccc1 | 98% | 103% (inactive) | 98% (inactive) | 102% (inactive) | 88.5% (inactive) | -3.46% (inactive) | 91.9% | 88.5% | -4.42% (inactive) | 0.5% (inactive)
12 | COC(=O)c1cc(=O)nc2sc(-c3cccs3)nn12 | 115% | 85% (inactive) | 115% (inactive) | 84% (inactive) | 93.4% (inactive) | 8.2% (inactive) | 85.2% | 93.4% | -4.86% (inactive) | 5.24% (inactive)
13 | CC(=O)N1CCc2cc(S(=O)(=O)CCC(=O)N3CCN(c4ccccn4)CC3)ccc21 | 91.5% | 98% (inactive) | 91.5% (inactive) | 105% (inactive) | 98% (inactive) | 6.38% (inactive) | 91.6% | 98% | 4.67% (inactive) | 12% (inactive)
14 | Cc1cc(Nc2ccccc2)n(CCC#N)n1 | 83.5% | 84.5% (inactive) | 83.5% (inactive) | 105% (inactive) | 102% (inactive) | 9.18% (inactive) | 92.9% | 102% | -5.73% (inactive) | 7.7% (inactive)
15 | O=C(Nc1c(-c2ccccc2)nc2ccccn12)c1ccco1 | 95% | 106% (inactive) | 95% (inactive) | 109% (inactive) | 103% (inactive) | 16.5% (inactive) | 86.9% | 103% | -0.92% (inactive) | -4.55% (inactive)
16 | Cc1ccc(-c2cc(C(=O)Nc3cc(C)ccc3C)[nH]n2)c(O)c1 | 102% | 88% (inactive) | 102% (inactive) | 109% (inactive) | 92.4% (inactive) | 2.75% (inactive) | 89.6% | 92.4% | -3.16% (inactive) | -1.9% (inactive)

Row | SMILES | viability [1] | Her2 level [2] | viability [3] | viability [4] | viability [5] | differential viability (reversal) ([6]; H69AR cells + 2 uM doxorubicin) | viability [6, 9] | viability [6, 10] | inhibition [7] | inhibition [8]
17 | CC(C)OC(=O)c1cc(=O)[nH]c2ccccc12 | 128% | 79% (inactive) | 128% (inactive) | 95.7% (inactive) | 102% (inactive) | 21.9% (inactive) | 80.7% | 102% | -2.47% (inactive) | -2.22% (inactive)
18 | COc1ccc(C)cc1NC(=O)COCC(=O)O | 106% | 114% (inactive) | 106% (inactive) | 92.4% (inactive) | 103% (inactive) | 7.92% (inactive) | 95.2% | 103% | -6.89% (inactive) | -3.49% (inactive)
19 | CCOC(=O)c1ccccc1NC(=O)c1cc2sccc2n1C | 90% | 96% (inactive) | 90% (inactive) | 70.5% (inactive) | 81% (inactive) | 3.9% (inactive) | 77% | 81% | 1.23% (inactive) | -2.38% (inactive)
20 | COC(=O)C(O)(CC(=O)c1ccc(OC)cc1)C(F)(F)F (stereo not given) | 100% | 98% (inactive) | 100% (inactive) | 91.5% (inactive) | 95.9% (inactive) | 0.63% (inactive) | 95.3% | 95.9% | -1.33% (inactive) | -5% (inactive)
21 | Cc1onc(-c2ccccc2)c1C(N)=O | 91% | 93.5% (inactive) | 91% (inactive) | 97.7% (inactive) | 100% (inactive) | 13.8% (inactive) | 86.7% | 100% | -1.32% (inactive) | -4.35% (inactive)
22 | COc1ccc(C(=O)N2CCCc3ccccc32)cc1 | 87.5% | 94% (inactive) | 87.5% (inactive) | 116% (inactive) | 104% (inactive) | 11.1% (inactive) | 93% | 104% | -4% (inactive) | 5.81% (inactive)
23 | C=CCOc1ccccc1/C=c1\sc2nc(=O)c(C)nn2c1=O | 100% | 84% (inactive) | 100% (inactive) | 85.1% (inactive) | 72.6% (inactive) | -10.6% (inactive) | 83.1% | 72.6% | -8.27% (inactive) | 0.79% (inactive)
24 | N/C(=N/O)c1nc(N2CCCC2)nc(N(c2ccccc2)c2ccccc2)n1 | 108% | 93.5% (inactive) | 108% (inactive) | 75.9% (inactive) | 65.2% (inactive) | 5.79% (inactive) | 59.4% | 65.2% | -6.62% (inactive) | 3.17% (inactive)
25 | Cc1ccc2cc(CN(Cc3ccc4c(c3)OCO4)Cc3nnnn3Cc3ccco3)c(=O)[nH]c2c1C | 98.5% | 97% (inactive) | 98.5% (inactive) | 85.1% (inactive) | 79.6% (inactive) | 13.3% (inactive) | 66.4% | 79.6% | -1.33% (inactive) | -3.17% (inactive)
26 | CC(=O)C1=C(O)C(=O)N(Cc2cccnc2)C1c1ccccc1 (stereo not given) | 101% | 114% (inactive) | 101% (inactive) | 97.8% (inactive) | 105% (inactive) | 10% (inactive) | 95.3% | 105% | -6.13% (inactive) | -1.77% (inactive)
27 | C=CCSC1=C(C#N)C(c2ccccc2OCC)CC(=O)N1 (stereo not given) | 94% | 81% (inactive) | 94% (inactive) | 88.3% (inactive) | 95.3% (inactive) | 3.58% (inactive) | 91.8% | 95.3% | -5.39% (inactive) | 0.5% (inactive)
28 | COc1ccccc1CN1C(=O)CCC1(C)C(=O)NC1CCCCCC1 (stereo not given) | 83% | 99% (inactive) | 83% (inactive) | 101% (inactive) | 98.1% (inactive) | 2.86% (inactive) | 95.2% | 98.1% | -2.13% (inactive) | 2.62% (inactive)
29 | Cc1nnc(SCc2nc3ccccc3s2)n1-c1ccccc1 | 88% | 83% (inactive) | 88% (inactive) | 75.4% (inactive) | 76% (inactive) | -5.34% (inactive) | 81.3% | 76% | -6% (inactive) | -0.48% (inactive)
30 | COc1ccc(Cn2c(-c3ccco3)nc3oc4ccccc4c(=O)c3c2=O)cc1 | 87.5% | 92.5% (inactive) | 87.5% (inactive) | 101% (inactive) | 98.2% (inactive) | 14.2% (inactive) | 84% | 98.2% | -0.67% (inactive) | 6.45% (inactive)
31 | Cc1cc(Cl)c(S(=O)(=O)N2CCN(c3ccc(F)cc3)CC2)cc1OCC(N)=O | 82.5% | 100% (inactive) | 82.5% (inactive) | 97.1% (inactive) | 80.5% (inactive) | 1.14% (inactive) | 79.3% | 80.5% | -5.66% (inactive) | 8.85% (inactive)
32 | Cc1nnc2n(-c3ccccc3)c(=O)c3c4c(sc3n12)CCCC4 | 79.5% | 115% (inactive) | 79.5% (inactive) | 96.2% (inactive) | 85.6% (inactive) | 33.2% (inactive) | 52.4% | 85.6% | -7.47% (inactive) | 0.33% (inactive)
